Results reported in ChEMBL document CHEMBL2331219, “Synthesis and anti-Candida activity of novel 2-hydrazino-1,3-thiazole derivatives” (Bioorg Med Chem Lett, 2013).
In brackets after ≈: the same amount, converted by molar mass.

How the values were obtained:
[1] = tested on: Candida parapsilosis; test: Antifungal activity against anidulafungin-resistant Candida parapsilosis isolate 22019 assessed as growth inhibition after 24 to 48 hrs by CLSI microbroth dilution method; assay type: functional; conditions: Lodderomyces parapsilosis
How it was run: (§1)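 Microbroth dilution per CLSI M27-A3. Isolates subcultured for purity, incubated at 35 °C; five colonies >1 mm suspended in saline, adjusted to 0.5 × 10³ to 2.5 × 10³ in RPMI 1640 buffered to pH 7.0 with 0.165 M MOPS. Compounds diluted in RPMI to final […]. Read visually after 24 h and 48 h at 35 °C; MIC judged by turbidity against drug-free growth control.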

[2] = tested on: Candida parapsilosis; test: Antifungal activity against anidulafungin-resistant Candida parapsilosis ANF8 assessed as growth inhibition after 24 to 48 hrs by CLSI microbroth dilution method; assay type: functional; conditions: Lodderomyces parapsilosis; how it was run: as §1
[3] = tested on: Nakaseomyces glabratus; test: Antifungal activity against fluconazole-resistant Candida glabrata isolate 6258 assessed as growth inhibition after 24 to 48 hrs by CLSI microbroth dilution method; assay type: functional; how it was run: as §1
[4] = tested on: Nakaseomyces glabratus; test: Antifungal activity against voriconazole-resistant Candida glabrata clinical isolate 730 assessed as growth inhibition after 24 to 48 hrs by CLSI microbroth dilution method; assay type: functional; how it was run: as §1
[5] = tested on: Nakaseomyces glabratus; test: Antifungal activity against voriconazole-resistant Candida glabrata clinical isolate 724 assessed as growth inhibition after 24 to 48 hrs by CLSI microbroth dilution method; assay type: functional; how it was run: as §1
[6] = tested on: Candida albicans; test: Antifungal activity against azole-resistant Candida albicans clinical isolate 7.O.A assessed as growth inhibition after 24 to 48 hrs by CLSI microbroth dilution method; assay type: functional; how it was run: as §1
[7] = tested on: Candida albicans; test: Antifungal activity against fluconazole-resistant Candida albicans clinical isolate 5.O.A assessed as growth inhibition after 24 to 48 hrs by CLSI microbroth dilution method; assay type: functional; how it was run: as §1
[8] = tested on: Candida albicans; test: Antifungal activity against caspofungin-resistant Candida albicans assessed as growth inhibition after 24 to 48 hrs by CLSI microbroth dilution method
[9] = Cytotoxicity against mouse NIH/3T3 cells assessed as cell viability at 62.5 ug/mL after 24 hrs by MTT assay relative to control; assay type: cell-based, NIH3T3; conditions: read-out: Activity
How it was run: (§2)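 NIH/3T3 fibroblasts kept in DMEM with 10% fetal calf serum, penicillin/streptomycin, 37 °C, 5% CO2. Cells seeded at 2 × 10⁴ cells/mL, grown 24 h, then given compound (DMSO stock diluted in medium, final DMSO <0.1%) for 24 h. MTT at 0.5 mg/mL final added for 4 h, formazan dissolved in DMSO, absorbance read at 540 nm. Triplicate wells, mean ± SD, assay run twice.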

[10] = Cytotoxicity against mouse NIH/3T3 cells assessed as cell viability at 31.3 ug/mL after 24 hrs by MTT assay relative to control; assay type: cell-based, NIH3T3; conditions: read-out: Activity; how it was run: as §2
[11] = Cytotoxicity against mouse NIH/3T3 cells assessed as cell viability at 1 ug/mL after 24 hrs by MTT assay relative to control; assay type: cell-based, NIH3T3; conditions: read-out: Activity; how it was run: as §2
[12] = Cytotoxicity against mouse NIH/3T3 cells assessed as cell viability at 0.5 ug/mL after 24 hrs by MTT assay relative to control; assay type: cell-based, NIH3T3; conditions: read-out: Activity; how it was run: as §2
[13] = Aqueous solubility in PBS buffer at pH 7.0; assay type: physicochemical

Compound | MIC [1] [µg/mL] | MIC [2] [µg/mL] | MIC [3] [µg/mL] | MIC [4] [µg/mL] | MIC [5] [µg/mL] | MIC [6] [µg/mL] | MIC [7] [µg/mL] | MIC [8] [µg/mL] | viability at 24 h, 62.5 ug/mL [9] [%] | viability at 24 h, 31.3 ug/mL [10] [%] | viability at 24 h, 1 ug/mL [11] [%] | viability at 24 h, 0.5 ug/mL [12] [%] | solubility [13] [µM]
C/C(=N\Nc1nc([C@@H]2CCCN2C(=O)OCc2ccccc2)cs1)c1ccc2c(c1)CCC2 | > 16 | > 16 | > 16 | > 16 | > 16 | > 16 | > 16 | > 16 |  |  |  |  | 
C/C(=N\Nc1nc([C@H](C)N)cs1)c1ccc2c(c1)CCC2 | 8 (≈ 26.6 µM) | 0.5 (≈ 1.66 µM) | 0.125 (≈ 0.416 µM) | 8 (≈ 26.6 µM) | 8 (≈ 26.6 µM) | > 16 | > 16 | 16 (≈ 53.3 µM) | 32.4 | 36.2 | 92.6 | 93.6 | 700 (≈ 210 µg/mL)
C/C(=N\Nc1nc([C@@H](N)Cc2ccccc2)cs1)c1ccc2c(c1)CCC2 | > 16 | > 16 | > 16 | > 16 | > 16 | > 16 | > 16 | > 16 |  |  |  |  | 150 (≈ 56.5 µg/mL)
C/C(=N\Nc1nc([C@@H]2CCCN2)cs1)c1ccc2c(c1)CCC2 | > 16 | > 16 | > 16 | 16 (≈ 49 µM) | > 16 | > 16 | > 16 | > 16 |  |  |  |  | 900 (≈ 294 µg/mL)
COc1ccc(O)c(-c2csc(N/N=C(/C)C3CCc4ccccc43)n2)c1 (centres undefined) | > 16 | > 16 | > 16 | 16 (≈ 42.2 µM) | > 16 | > 16 | > 16 | > 16 |  |  |  |  | < 50
COc1ccc(O)c(-c2csc(N/N=C/c3ccc4c(c3)OCO4)n2)c1 | > 16 | > 16 | > 16 | > 16 | > 16 | > 16 | > 16 | > 16 |  |  |  |  | 
COc1ccc(O)c(-c2csc(NN=C3CCCCC3)n2)c1 | 16 (≈ 50.4 µM) | > 16 | 16 (≈ 50.4 µM) | 8 (≈ 25.2 µM) | > 16 | > 16 | > 16 | > 16 |  |  |  |  | 
COc1ccc(O)c(-c2csc(N/N=C/c3ccc4ccccc4c3)n2)c1 | > 16 | > 16 | > 16 | > 16 | > 16 | 2 (≈ 5.33 µM) | > 16 | > 16 | 52.7 | 45.3 | 69.2 | 83.7 | 
COc1ccc(O)c(-c2csc(N/N=C/c3c[nH]c4ccccc34)n2)c1 | > 16 | 0.25 (≈ 0.686 µM) | > 16 | 0.5 (≈ 1.37 µM) | > 16 | 0.5 (≈ 1.37 µM) | 0.25 (≈ 0.686 µM) | 2 (≈ 5.49 µM) | 50.2 | 70.6 | 80.6 | 91.9 | 
COc1ccc(O)c(-c2csc(N/N=C/c3cnc4ccccn34)n2)c1 | > 16 | > 16 | > 16 | > 16 | > 16 | > 16 | > 16 | > 16 |  |  |  |  | 
COc1ccc(O)c(-c2csc(N/N=C/c3cc4ccccc4o3)n2)c1 | > 16 | > 16 | > 16 | > 16 | > 16 | > 16 | > 16 | > 16 |  |  |  |  | 
COc1ccc(O)c(-c2csc(N/N=C/c3cc[nH]c3)n2)c1 | 16 (≈ 50.9 µM) | > 16 | > 16 | 16 (≈ 50.9 µM) | 8 (≈ 25.4 µM) | > 16 | 16 (≈ 50.9 µM) | 16 (≈ 50.9 µM) |  |  |  |  | 
COc1ccc(O)c(-c2csc(N/N=C/c3ccco3)n2)c1 | > 16 | > 16 | > 16 | > 16 | > 16 | > 16 | > 16 | > 16 |  |  |  |  | 
COc1ccc(O)c(-c2csc(N/N=C/c3cnc[nH]3)n2)c1 | > 16 | > 16 | > 16 | > 16 | > 16 | > 16 | > 16 | > 16 |  |  |  |  | 
COc1ccc(O)c(-c2csc(N/N=C/c3c(-c4ccccc4)nc4scc(C)n34)n2)c1 | > 16 | 4 (≈ 8.67 µM) | > 16 | 2 (≈ 4.33 µM) | > 16 | > 16 | > 16 | > 16 | 59.5 | 64.1 | 90 | 94.6 | 
C/C(=N\Nc1nc([C@H](C)NC(=O)OCc2ccccc2)cs1)c1ccc2c(c1)CCC2 | > 16 | > 16 | > 16 | > 16 | > 16 | > 16 | > 16 | > 16 |  |  |  |  | 
C/C(=N\Nc1nc([C@H](Cc2ccccc2)NC(=O)OCc2ccccc2)cs1)c1ccc2c(c1)CCC2 | > 16 | > 16 | > 16 | > 16 | > 16 | > 16 | > 16 | > 16 |  |  |  |  | 
C/C(=N\Nc1nc([C@H](Cc2c[nH]c3ccccc23)NC(=O)OCc2ccccc2)cs1)c1ccc2c(c1)CCC2 | 8 (≈ 14.6 µM) | > 16 | > 16 | 8 (≈ 14.6 µM) | > 16 | > 16 | > 16 | > 16 |  |  |  |  | 
C[C@@H]1[C@H](O)[C@@H](C)/C=C/C=C/C=C/C=C/C=C/C=C/C=C/[C@H](O[C@@H]2O[C@H](C)[C@@H](O)[C@H](N)[C@@H]2O)C[C@@H]2O[C@](O)(C[C@@H](O)C[C@@H](O)[C@H](O)CC[C@@H](O)C[C@@H](O)CC(=O)O[C@H]1C)C[C@H](O)[C@H]2C(=O)O [AMPHOTERICIN B] | 1 (≈ 1.08 µM) | 0.5 (≈ 0.541 µM) | 1 (≈ 1.08 µM) | 1 (≈ 1.08 µM) | 0.5 (≈ 0.541 µM) | 0.5 (≈ 0.541 µM) | 0.5 (≈ 0.541 µM) | 0.5 (≈ 0.541 µM) |  |  |  |  | 
CC[C@H](C)C[C@H](C)CCCCCCCCC(=O)N[C@H]1C[C@@H](O)[C@@H](NCCN)NC(=O)[C@@H]2[C@@H](O)CCN2C(=O)[C@H]([C@H](O)CCN)NC(=O)[C@H]([C@H](O)[C@@H](O)c2ccc(O)cc2)NC(=O)[C@@H]2C[C@@H](O)CN2C(=O)[C@H]([C@@H](C)O)NC1=O [CASPOFUNGIN] | 0.5 (≈ 0.457 µM) | 8 (≈ 7.32 µM) | 2 (≈ 1.83 µM) | 2 (≈ 1.83 µM) | 0.5 (≈ 0.457 µM) | 0.25 (≈ 0.229 µM) | 0.5 (≈ 0.457 µM) | 0.5 (≈ 0.457 µM) |  |  |  |  | 
OC(Cn1cncn1)(Cn1cncn1)c1ccc(F)cc1F [FLUCONAZOLE] | 64 (≈ 209 µM) | 1 (≈ 3.27 µM) | 16 (≈ 52.2 µM) | 64 (≈ 209 µM) | 64 (≈ 209 µM) | > 64 | 32 (≈ 104 µM) | 0.125 (≈ 0.408 µM) |  |  |  |  | 
CCC(C)n1ncn(-c2ccc(N3CCN(c4ccc(OCC5COC(Cn6cncn6)(c6ccc(Cl)cc6Cl)O5)cc4)CC3)cc2)c1=O (centres undefined) [ITRACONAZOLE] | 0.5 (≈ 0.709 µM) | 0.03 (≈ 0.0425 µM) | 0.5 (≈ 0.709 µM) | 1 (≈ 1.42 µM) | 2 (≈ 2.83 µM) | > 16 | 0.5 (≈ 0.709 µM) | 0.03 (≈ 0.0425 µM) |  |  |  |  | 
C[C@@H](c1ncncc1F)[C@](O)(Cn1cncn1)c1ccc(F)cc1F [VORICONAZOLE] | 0.25 (≈ 0.716 µM) | 0.06 (≈ 0.172 µM) | 2 (≈ 5.73 µM) | 16 (≈ 45.8 µM) | 8 (≈ 22.9 µM) | > 16 | 0.25 (≈ 0.716 µM) | 0.25 (≈ 0.716 µM) |  |  |  |  | 
